This is an account of results in PMC3085808 (Nutrition Research and Practice, 2011).

Structures are written as SMILES.

Data set [1] concerns the target T1, angiotensin I-converting enzyme (ACE) (Oryctolagus cuniculus, UniProt P12822).
T1 sequence (P12822 34-1310): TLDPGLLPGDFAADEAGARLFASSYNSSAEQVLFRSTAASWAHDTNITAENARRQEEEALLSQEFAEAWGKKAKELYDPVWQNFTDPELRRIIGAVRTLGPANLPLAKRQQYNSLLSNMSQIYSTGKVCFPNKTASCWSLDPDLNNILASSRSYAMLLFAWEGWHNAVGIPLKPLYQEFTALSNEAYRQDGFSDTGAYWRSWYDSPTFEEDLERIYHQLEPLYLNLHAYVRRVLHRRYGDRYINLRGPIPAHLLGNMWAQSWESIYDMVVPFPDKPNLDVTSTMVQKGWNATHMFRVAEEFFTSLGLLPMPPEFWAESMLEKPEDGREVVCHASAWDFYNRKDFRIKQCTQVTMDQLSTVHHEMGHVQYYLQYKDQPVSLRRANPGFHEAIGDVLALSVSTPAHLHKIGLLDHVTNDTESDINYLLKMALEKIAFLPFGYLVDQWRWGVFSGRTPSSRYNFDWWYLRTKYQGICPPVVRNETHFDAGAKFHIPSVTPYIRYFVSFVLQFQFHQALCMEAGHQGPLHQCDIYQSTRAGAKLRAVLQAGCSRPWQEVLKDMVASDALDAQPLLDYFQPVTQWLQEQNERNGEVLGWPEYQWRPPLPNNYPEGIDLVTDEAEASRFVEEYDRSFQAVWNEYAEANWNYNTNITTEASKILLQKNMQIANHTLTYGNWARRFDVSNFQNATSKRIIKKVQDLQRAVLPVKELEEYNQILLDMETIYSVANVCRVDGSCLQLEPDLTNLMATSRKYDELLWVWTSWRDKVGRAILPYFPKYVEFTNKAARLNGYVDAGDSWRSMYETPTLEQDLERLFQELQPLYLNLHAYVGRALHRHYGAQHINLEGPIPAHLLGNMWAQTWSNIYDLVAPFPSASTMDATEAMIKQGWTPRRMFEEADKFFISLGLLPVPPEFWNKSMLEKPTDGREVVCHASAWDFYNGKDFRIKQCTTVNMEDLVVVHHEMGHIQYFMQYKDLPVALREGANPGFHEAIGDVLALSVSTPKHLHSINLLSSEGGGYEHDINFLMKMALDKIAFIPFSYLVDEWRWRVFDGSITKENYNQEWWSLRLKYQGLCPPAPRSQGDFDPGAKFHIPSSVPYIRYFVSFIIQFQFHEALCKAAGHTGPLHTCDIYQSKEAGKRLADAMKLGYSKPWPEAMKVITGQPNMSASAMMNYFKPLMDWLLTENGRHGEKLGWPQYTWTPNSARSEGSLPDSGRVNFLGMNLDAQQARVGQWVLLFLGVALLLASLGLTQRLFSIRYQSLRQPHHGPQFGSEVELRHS
Put plainly: ACE inhibition pattern by Lineweaver-Burk plots. In kind it is biochemical. As to conditions: substrate HHL. A digest of the protocol:
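ACE kept constant while test compound (in 0.1% DMSO) and HHL substrate were both varied. Enzyme and compound were pre-incubated 10 min at 37℃, then HHL in 50 mM sodium borate with 500 mM NaCl, pH 8.3, was added for 60 min at 37℃. Stopped with 1 M HCl; hippuric acid extracted into ethyl acetate, dried, redissolved in water, A228. 0.1% DMSO control. Lineweaver-Burk plots, mean ± SD of three determinations.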

For data set [2], the system named is EAhy926 cells. The data set can be described thus: Cell viability, MTT assay. In kind it is cell-based, human. In short, it runs like this: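 EAhy926 cells grown in DMEM with 10% heat-inactivated calf serum, penicillin and streptomycin at 37℃, 5% CO2. Seeded at 1.0 × 10^5 cells/ml, held 16 h, then exposed 24 h to a range of test compound concentrations in 0.1% DMSO. MTT (2 mg/ml stock) added for 4 h; formazan dissolved in DMSO, A540. Viability as % of 0.1% DMSO control; mean ± SD of three determinations.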
For orientation: Tetrazolium assays rely on reduction of a dye to a coloured formazan, in cell work by metabolically active cells.

The test system of data set [3] is glycosidases from the viscera of the turban shell Turbo cornutus. To be noted: cited from earlier work.
For data set [4], the system named is EAhy926 cells. The data set can be described thus: Nitric oxide. To be noted: 24 h, P < 0.05. The data set is classed as cell-based, human. A digest of the protocol: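 EAhy926 cells at 1.5 × 10^5 cells/well were treated 24 h with a range of test compound concentrations in 0.1% DMSO, with 0.1% DMSO as control. Supernatant nitrite: supernatant mixed 1:1 with Griess reagent (0.1% N-(1-naphthyl)-ethylenediamine, 1% sulfanilamide in 5% phosphoric acid), 10 min at room temperature, A550 against a sodium nitrite standard curve. Mean ± SD of three determinations; one-way ANOVA with Duncan's test, P < 0.05.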

For the compound `Oc1cc(O)cc(Oc2c(O)cc(O)c3c2Oc2c(O)cc(Oc4c(O)cc(Oc5c(O)cc(O)c6c5Oc5c(O)cc(O)cc5O6)cc4O)cc2O3)c1` [Dieckol, dieckol], in data set [1], the ACE inhibition mode result is reported as “non-competitive inhibitor”. For the same compound, the Cytotoxic effect entry with EAhy926 cells [2] is “no cytotoxic effect”. Besides, the “Survival rate of cells” value in the data set with EAhy926 cells [2] (24 h, all of the concentrations used) is “higher than 95%”. Besides, in data set [3], the Glycosidase inhibition mode entry is “non-competitive inhibitor”. Besides, the “Concentrations with inducible effect on the production of NO” value in the data set on EAhy926 cells [4] is on record as “higher than 0.27 mM”.
